Data on two compounds can be found in ChEMBL document CHEMBL1136473, “6-(2-adamantan-2-ylidene-hydroxybenzoxazole)-O-sulfamate: a potent non-steroidal irreversible inhibitor of human steroid sulfatase” (Bioorg Med Chem Lett, 2003).

One assay addresses Estrogen receptor beta (Homo sapiens, UniProt Q92731). Briefly: Affinity for human estrogen receptor beta.
The target in assay [1] is T1, Steryl-sulfatase (Homo sapiens, UniProt P08842).
T1 sequence (P08842 whole entry): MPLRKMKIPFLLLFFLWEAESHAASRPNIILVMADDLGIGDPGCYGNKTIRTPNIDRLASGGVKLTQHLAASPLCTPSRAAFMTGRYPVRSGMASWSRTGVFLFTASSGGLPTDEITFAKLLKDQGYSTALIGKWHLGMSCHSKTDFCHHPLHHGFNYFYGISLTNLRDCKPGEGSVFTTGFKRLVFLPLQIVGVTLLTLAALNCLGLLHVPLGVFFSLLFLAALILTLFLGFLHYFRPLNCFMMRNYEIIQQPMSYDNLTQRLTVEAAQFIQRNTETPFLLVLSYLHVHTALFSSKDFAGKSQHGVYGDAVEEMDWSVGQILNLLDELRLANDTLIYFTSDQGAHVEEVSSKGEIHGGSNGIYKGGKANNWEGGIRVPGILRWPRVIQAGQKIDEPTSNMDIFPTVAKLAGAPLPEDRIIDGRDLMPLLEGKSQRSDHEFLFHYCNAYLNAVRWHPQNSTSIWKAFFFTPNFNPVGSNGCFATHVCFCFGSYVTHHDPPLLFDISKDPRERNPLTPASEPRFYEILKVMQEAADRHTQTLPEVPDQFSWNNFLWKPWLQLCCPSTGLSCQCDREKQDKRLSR
The assay can be described thus: Inhibitory activity against STS in human MCF-7 breast cancer cells. In kind it is cell-based. The note with it: mcf7. Put shortly:
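Intact MCF-7 breast cancer cells; STS-dependent cleavage of estrone sulfate substrate measured to derive IC50.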

For assay [2], the target named is T1, Steryl-sulfatase. Briefly: Inhibitory activity against human steroid sulfatase expressing in CHO cells. In kind it is cell-based.
For assay [3], the target named is T2, Steryl-sulfatase (Homo sapiens) (UniProt P08842).
T2 sequence (whole entry): T1 sequence (P08842 whole entry)
Briefly: Rate constant of inactivation against human steroid sulfatase. Put shortly: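 Purified human steroid sulfatase incubated with a range of inhibitor concentrations. Residual enzyme activity measured over time to follow inactivation kinetics, giving Ki and kinact.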

In assay [4] the target is T3, Arylsulfatase A (Homo sapiens) (UniProt P15289).
T3 sequence (whole entry): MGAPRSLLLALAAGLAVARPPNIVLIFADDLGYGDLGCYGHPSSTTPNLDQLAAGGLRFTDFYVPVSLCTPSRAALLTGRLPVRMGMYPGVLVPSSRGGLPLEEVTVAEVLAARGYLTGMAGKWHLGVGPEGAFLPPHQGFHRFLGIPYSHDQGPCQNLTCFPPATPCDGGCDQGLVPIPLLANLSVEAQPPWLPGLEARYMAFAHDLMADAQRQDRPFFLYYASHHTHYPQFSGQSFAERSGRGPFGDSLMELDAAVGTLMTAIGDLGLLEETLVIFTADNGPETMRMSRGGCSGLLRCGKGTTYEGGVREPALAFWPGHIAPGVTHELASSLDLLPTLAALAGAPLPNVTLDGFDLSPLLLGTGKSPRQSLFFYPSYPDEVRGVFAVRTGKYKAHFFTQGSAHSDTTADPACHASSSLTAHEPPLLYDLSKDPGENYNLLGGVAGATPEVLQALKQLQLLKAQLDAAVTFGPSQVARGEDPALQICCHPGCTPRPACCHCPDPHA
Briefly: Inhibitory activity against human Arylsulfatase A (ASA) isolated from human placenta; IA=Inactive. Put shortly: (§1)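 Arylsulfatases A and B purified from human placenta and assayed with inhibitor present at up to 10 μM. Time dependence of inhibition examined.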

A further assay addresses T4, Estrogen receptor (Homo sapiens, UniProt P03372).
T4 sequence (P03372 whole entry): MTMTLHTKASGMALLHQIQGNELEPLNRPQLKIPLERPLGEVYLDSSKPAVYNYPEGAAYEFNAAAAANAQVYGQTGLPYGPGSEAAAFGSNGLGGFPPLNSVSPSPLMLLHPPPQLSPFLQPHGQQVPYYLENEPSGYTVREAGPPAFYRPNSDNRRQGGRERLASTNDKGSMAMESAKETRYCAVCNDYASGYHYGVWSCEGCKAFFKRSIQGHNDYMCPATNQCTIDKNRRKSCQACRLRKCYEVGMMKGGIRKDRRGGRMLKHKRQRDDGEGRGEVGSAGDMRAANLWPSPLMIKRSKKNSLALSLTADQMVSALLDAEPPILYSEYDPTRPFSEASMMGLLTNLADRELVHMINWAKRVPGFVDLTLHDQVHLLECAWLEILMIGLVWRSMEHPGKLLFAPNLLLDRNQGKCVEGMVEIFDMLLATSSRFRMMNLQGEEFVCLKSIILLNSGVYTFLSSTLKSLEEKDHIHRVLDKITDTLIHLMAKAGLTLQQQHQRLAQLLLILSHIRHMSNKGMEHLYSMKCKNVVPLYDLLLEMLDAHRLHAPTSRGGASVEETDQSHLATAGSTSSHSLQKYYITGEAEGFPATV
Briefly: Affinity for human estrogen receptor alpha.

Assay [5] deals with T1, Steryl-sulfatase. The assay can be described thus: Inhibitory activity against human steroid sulfatase in fibroblasts.
Assay [6] deals with T1, Steryl-sulfatase. The assay can be described thus: Inhibitory constant against purified human steroid sulfatase.
Assay [7] deals with Arylsulfatase B (Homo sapiens) (UniProt P15848). The assay can be described thus: Inhibitory activity against human aryl sulfatase B (ASB) isolated from human placenta at a concentration up to 10 uM. Put shortly:
as §1

Assay [8] addresses T1, Steryl-sulfatase. Briefly: Inhibition of human STS in keratinocytes. In kind it is cell-based.

As usually defined, the EC50 is the concentration giving half of the maximal effect. The low end stands for higher potency in that assay, the high end for lower potency in that assay. Usually IC50 stands for the concentration that gives 50% inhibition. Broadly, the Ki is a measure of affinity in units of concentration, obtained from inhibition or displacement. As usually defined, the inhibition is the relative decrease from the control value, in per cent. A higher inhibition goes with strong suppression.

Activity calls are given as the source filed them. The calls are words filed in the database; no cut-off is given here.

Chain of Estrogen receptor beta (Q92731 whole entry): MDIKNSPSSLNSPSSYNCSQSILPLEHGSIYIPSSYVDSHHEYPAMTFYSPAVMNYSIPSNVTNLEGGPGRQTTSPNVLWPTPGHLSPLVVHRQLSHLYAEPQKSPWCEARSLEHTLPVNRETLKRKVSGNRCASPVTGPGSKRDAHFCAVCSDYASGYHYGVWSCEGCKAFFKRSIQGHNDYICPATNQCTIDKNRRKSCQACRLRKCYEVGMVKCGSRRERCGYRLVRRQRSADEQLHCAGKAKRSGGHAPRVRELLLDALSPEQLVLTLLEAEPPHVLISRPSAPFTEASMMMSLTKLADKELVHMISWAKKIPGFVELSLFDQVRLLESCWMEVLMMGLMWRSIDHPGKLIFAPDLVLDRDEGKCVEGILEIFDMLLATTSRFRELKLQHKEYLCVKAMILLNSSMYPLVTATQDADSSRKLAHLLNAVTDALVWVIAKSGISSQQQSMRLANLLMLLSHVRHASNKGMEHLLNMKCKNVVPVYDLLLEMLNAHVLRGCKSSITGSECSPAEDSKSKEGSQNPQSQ
Chain of Arylsulfatase B (Homo sapiens) (P15848 whole entry): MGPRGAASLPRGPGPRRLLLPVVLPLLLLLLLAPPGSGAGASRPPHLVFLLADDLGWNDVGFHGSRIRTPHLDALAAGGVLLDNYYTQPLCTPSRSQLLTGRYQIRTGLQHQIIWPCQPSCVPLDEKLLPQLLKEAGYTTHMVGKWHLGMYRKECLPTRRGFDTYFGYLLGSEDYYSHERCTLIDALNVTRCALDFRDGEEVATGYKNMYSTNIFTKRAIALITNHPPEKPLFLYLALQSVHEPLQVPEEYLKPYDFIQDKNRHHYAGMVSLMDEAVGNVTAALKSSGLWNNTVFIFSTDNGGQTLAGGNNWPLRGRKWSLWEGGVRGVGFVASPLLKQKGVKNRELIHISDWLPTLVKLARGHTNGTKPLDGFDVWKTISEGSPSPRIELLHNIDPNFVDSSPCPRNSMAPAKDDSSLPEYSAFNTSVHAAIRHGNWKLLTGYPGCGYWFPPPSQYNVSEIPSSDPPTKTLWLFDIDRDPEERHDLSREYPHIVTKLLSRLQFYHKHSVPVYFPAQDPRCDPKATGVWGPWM

With `NS(=O)(=O)Oc1ccc2nc(C=C3C4CC5CC(C4)CC3C5)oc2c1`, the EC50 on Estrogen receptor beta and at Estrogen receptor was above 100000 nM throughout. Besides, the IC50 against Steryl-sulfatase [1] came to 2.3 nM; against Steryl-sulfatase [2], 31.8 nM; against Steryl-sulfatase [5], 0.75 nM; against Steryl-sulfatase [8] it was 0.77 nM. In assay [3], this compound had a K inact of 0.097 U s-1. Moreover, the outcome in assay [4] was inactive. The compound also gave a Ki on Steryl-sulfatase [6] of 6000 nM. Moreover, in assay [7], the inhibition came out at 25%.

Consider `C[C@]12CC[C@@H]3c4ccc(OS(N)(=O)=O)cc4CCC3[C@@H]1CCC2=O` (single isomer, unassigned) [EMATE], for which the EC50 on Estrogen receptor beta is 3700 nM; on Estrogen receptor, 2600 nM. Besides, the K inact in [3] is 0.009 U s-1. On Steryl-sulfatase [6], this compound returned a Ki of 470 nM.
